Results reported in ChEMBL document CHEMBL4393666, “Synthesis and Anti-HCV Activities of 4'-Fluoro-2'-Substituted Uridine Triphosphates and Nucleotide Prodrugs: Discovery of 4'-Fluoro-2'- C-methyluridine 5'-Phosphoramidate Prodrug (AL-335) for the Treatment of Hepatitis C Infection” (J Med Chem, 2019).

Assays:
[1] = Cytotoxicity against human U937 cells treated for 8 days measured post-last dose by Celltiter-glo luminescent assay; format: cell-based, U-937
How it was run: (§1)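 Cells at 1×10^5/well on collagen I, first kept 8 days in recommended medium without drug. Then compound exposure for 8 days, refed every other day. Viability by CellTiter-Glo luminescence; CC50 by curve fitting.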

[2] = Cytotoxicity against human HuH7 cells treated for 8 days measured post-last dose by Celltiter-glo luminescent assay; format: cell-based, Huh-7; how it was run: as §1
[3] = Cytotoxicity against human HepG2 cells treated for 8 days measured post-last dose by Celltiter-glo luminescent assay; format: cell-based; how it was run: as §1
[4] = Cytotoxicity against human A549 cells treated for 8 days measured post-last dose by Celltiter-glo luminescent assay; format: cell-based; how it was run: as §1
[5] = Cytotoxicity against human HeLa cells treated for 8 days measured post-last dose by Celltiter-glo luminescent assay; format: cell-based; how it was run: as §1
[6] = Cytotoxicity against human MT4 cells treated for 8 days measured post-last dose by Celltiter-glo luminescent assay; format: cell-based; how it was run: as §1
[7] = Half life in human hepatocytes assessed as 2a-TP level at 50 uM treated for 24 hrs followed by compound washout by LC-MS/MS analysis; format: ADME, cell-based, Hepatocyte
How it was run: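 Primary human hepatocytes loaded with prodrug at 50 μM for 24 h at 37°C. Medium then replaced with blank medium; samples at 0, 3, 6, 10, 24 and 48 h. NTP by LC-MS/MS; half-life from first-order decay; n=3.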

[8] = test system: Hepatitis C virus; assay: Antiviral activity against HCV con1 subgenomic replicon infected in human HuH7 cells assessed as reduction in viral RNA replication by qRT-PCR analysis; format: functional, organism-based, Hepacivirus hominis; settings: isolate Con1, Huh-7
How it was run: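 Con1 subgenomic replicon Huh-7 cells (neomycin selection, kept in DMEM/10% FBS with 0.25 mg/ml G418) treated with compounds in DMEM, 2% FBS, 0.5% DMSO, no G418, at 37°C. Total RNA extracted; HCV RNA copy number by multiplex Taqman QRT-PCR. EC50/EC90 by 4-parameter curve fit; EC50 is the mean of ≥2 independent runs.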

[9] = Cytotoxicity against human HuH7 cells infected with HCV con1 subgenomic replicon assessed as reduction in cell viability measured after 3 days by CellTiter-blue cell viability assay; format: cell-based, Huh-7
How it was run: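 Con1 replicon Huh-7 cells treated as for the replicon assay (DMEM, 2% FBS, 0.5% DMSO, no G418, 37°C) for 3 days. Viability by CellTiter-Blue; CC50 by curve fitting.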

[10] = molecular target: T1, DNA polymerase alpha (Homo sapiens, UniProt P09884); assay: Inhibition of human DNA polymerase-alpha assessed as reduction in [3H]dTTP incorporation in to activated calf thymus DNA substrate at 100 uM by scintillation counting method relative to control; settings: human DNA polymerase-alpha enzyme, probe [3H]dTTP
T1 sequence (P09884 whole entry): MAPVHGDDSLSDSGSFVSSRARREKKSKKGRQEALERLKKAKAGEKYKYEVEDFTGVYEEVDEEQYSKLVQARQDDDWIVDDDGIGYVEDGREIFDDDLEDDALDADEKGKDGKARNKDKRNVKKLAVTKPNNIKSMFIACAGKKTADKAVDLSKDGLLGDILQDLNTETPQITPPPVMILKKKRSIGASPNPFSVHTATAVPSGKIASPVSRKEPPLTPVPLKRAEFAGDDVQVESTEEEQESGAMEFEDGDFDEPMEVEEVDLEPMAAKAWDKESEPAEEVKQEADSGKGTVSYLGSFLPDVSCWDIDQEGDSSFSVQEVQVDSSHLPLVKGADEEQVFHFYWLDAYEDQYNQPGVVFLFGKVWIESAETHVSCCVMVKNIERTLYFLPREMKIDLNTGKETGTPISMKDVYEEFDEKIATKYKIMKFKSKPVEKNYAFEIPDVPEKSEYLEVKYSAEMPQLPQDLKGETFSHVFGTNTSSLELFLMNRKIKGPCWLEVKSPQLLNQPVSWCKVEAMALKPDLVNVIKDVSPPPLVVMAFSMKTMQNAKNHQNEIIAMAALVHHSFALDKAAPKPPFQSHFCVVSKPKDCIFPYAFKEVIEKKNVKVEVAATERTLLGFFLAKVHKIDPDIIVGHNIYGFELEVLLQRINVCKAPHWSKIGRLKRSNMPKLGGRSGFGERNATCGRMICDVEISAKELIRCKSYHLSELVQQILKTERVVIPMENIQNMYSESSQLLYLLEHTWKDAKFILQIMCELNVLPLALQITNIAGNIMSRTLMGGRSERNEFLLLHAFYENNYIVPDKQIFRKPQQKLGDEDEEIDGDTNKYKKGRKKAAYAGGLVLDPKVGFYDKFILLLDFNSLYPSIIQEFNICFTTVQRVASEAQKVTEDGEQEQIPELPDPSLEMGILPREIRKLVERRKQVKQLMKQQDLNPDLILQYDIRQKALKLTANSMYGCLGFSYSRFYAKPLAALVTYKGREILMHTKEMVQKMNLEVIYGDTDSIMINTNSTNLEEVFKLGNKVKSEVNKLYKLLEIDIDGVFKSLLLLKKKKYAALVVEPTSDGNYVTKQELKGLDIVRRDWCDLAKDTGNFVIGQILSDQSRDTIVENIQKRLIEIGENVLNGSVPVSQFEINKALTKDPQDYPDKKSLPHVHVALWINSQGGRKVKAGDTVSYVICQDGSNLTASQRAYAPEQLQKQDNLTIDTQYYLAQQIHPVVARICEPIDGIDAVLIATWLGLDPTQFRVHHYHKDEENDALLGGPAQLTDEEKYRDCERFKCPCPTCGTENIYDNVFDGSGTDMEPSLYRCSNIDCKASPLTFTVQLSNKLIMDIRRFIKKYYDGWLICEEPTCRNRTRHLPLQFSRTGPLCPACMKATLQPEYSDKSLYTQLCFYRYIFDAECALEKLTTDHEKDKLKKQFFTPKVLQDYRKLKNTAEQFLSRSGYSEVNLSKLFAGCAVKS

[11] = Inhibition of RNA polymerase 2 in human HeLa cell nuclear extract assessed as reduction in RNA transcription by PAGE analysis; format: cell-based
How it was run: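 In vitro transcription by RNA polymerase II in HeLa cell nuclear extract; RNA products resolved on 6% TBE-urea polyacrylamide gels.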

[12] = molecular target: DNA polymerase beta (Homo sapiens, UniProt P06746); assay: Inhibition of human DNA polymerase-beta assessed as reduction in [3H]dTTP incorporation in to activated calf thymus DNA substrate at 100 uM by scintillation counting method relative to control; settings: human DNA polymerase-beta enzyme, probe [3H]dTTP
[13] = molecular target: T2, DNA polymerase gamma (Homo sapiens, UniProt P54098); assay: Inhibition of human DNA polymerase-gamma assessed as reduction in [3H]dTTP incorporation in to activated calf thymus DNA substrate at 100 uM by scintillation counting method relative to control; settings: human DNA polymerase-gamma enzyme, probe [3H]dTTP
T2 sequence (P54098 whole entry): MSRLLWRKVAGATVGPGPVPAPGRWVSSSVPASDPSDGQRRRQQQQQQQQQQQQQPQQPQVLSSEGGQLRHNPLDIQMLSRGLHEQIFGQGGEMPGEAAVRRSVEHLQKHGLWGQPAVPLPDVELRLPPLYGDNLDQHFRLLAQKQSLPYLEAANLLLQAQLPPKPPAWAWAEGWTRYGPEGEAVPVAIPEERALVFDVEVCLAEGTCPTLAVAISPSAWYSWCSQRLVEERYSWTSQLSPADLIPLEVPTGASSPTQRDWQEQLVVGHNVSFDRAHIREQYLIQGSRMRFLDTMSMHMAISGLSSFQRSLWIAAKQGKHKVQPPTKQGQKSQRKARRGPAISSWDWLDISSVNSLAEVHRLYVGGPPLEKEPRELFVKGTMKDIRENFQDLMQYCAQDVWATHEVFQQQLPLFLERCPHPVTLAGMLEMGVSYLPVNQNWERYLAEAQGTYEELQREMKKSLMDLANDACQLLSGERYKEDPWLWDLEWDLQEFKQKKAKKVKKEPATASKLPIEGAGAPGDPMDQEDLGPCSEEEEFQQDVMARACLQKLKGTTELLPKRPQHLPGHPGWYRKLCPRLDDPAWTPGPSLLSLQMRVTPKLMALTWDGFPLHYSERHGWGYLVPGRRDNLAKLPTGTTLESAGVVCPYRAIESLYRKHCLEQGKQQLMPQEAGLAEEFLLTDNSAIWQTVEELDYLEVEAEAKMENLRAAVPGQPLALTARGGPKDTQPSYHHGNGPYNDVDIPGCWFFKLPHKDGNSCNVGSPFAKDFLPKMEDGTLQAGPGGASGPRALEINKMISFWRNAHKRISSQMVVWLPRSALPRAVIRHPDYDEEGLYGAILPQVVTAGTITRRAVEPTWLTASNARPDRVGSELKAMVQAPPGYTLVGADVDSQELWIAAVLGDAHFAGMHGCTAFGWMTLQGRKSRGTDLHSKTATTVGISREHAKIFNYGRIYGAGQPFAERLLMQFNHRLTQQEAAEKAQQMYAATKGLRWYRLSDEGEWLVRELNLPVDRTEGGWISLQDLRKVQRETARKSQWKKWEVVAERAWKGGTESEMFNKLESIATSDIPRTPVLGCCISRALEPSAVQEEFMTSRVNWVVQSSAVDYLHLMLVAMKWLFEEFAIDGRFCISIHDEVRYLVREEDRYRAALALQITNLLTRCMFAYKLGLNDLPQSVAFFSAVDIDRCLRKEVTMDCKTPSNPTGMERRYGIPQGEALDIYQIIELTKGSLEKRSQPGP

[14] = molecular target: RNA-directed RNA polymerase (Hepacivirus hominis, UniProt O39930); assay: Inhibition of HCV NS5B RNA-dependent RNA polymerase activity assessed as reduction in radiolabeled-CTP incorporation into RNA using cIRES template measured after 2 hrs by microscintillation counting method
Chain of RNA-directed RNA polymerase (O39930 whole entry): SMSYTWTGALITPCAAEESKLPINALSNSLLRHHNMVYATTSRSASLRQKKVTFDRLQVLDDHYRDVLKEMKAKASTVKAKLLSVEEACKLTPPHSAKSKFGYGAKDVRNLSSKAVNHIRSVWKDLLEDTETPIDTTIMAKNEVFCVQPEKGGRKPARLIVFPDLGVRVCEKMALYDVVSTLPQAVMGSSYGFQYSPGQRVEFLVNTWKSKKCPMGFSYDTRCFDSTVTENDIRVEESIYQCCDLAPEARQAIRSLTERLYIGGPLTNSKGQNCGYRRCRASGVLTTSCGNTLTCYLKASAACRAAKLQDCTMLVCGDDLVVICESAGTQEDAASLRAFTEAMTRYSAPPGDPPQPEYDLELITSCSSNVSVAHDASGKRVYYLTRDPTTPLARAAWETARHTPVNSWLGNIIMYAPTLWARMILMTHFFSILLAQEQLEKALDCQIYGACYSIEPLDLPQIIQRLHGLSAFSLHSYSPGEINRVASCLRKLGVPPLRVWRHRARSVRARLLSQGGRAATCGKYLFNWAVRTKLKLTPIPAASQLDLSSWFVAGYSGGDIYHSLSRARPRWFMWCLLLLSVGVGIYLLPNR

SMILES | inhibition at 100 µM [10] [%] | IC50 [11] [nM] | inhibition at 100 µM [12] [%] | inhibition at 100 µM [13] [%] | IC50 [14] [nM] | other results
COc1nc(N)nc2c1ncn2[C@@H]1O[C@H](COP(=O)(N[C@@H](C)C(=O)OCC(C)(C)C)Oc2cccc3ccccc23)[C@@H](O)[C@@]1(C)O (stereo partly drawn) [BMS-986094] |  |  |  |  |  | CC50 at 192 h [1]: 170 nM; CC50 at 192 h [2]: 350 nM; CC50 at 192 h [3]: 1500 nM; CC50 at 192 h [4]: 7800 nM; CC50 at 192 h [5]: 13400 nM; CC50 at 192 h [6]: 960 nM
CC(C)OC(=O)[C@H](C)NP(=O)(OC[C@@]1(F)O[C@@H](n2ccc(=O)[nH]c2=O)[C@](C)(O)[C@@H]1O)Oc1ccccc1 (stereo partly drawn) |  |  |  |  |  | t1/2 [7]: 30.1 h; EC50 [8]: 110 nM; CC50 at 72 h [9]: > 100000 nM
C[C@]1(F)[C@H](n2ccc(=O)[nH]c2=O)O[C@](F)(COP(=O)(O)OP(=O)(O)OP(=O)(O)O)[C@H]1O | 40.9 | > 100000 | 15.2 | -10 | 860 | 
C[C@@]1(F)[C@H](O)[C@@H](COP(=O)(O)OP(=O)(O)OP(=O)(O)O)O[C@H]1n1ccc(=O)[nH]c1=O [GS-461203] | 58.2 | > 100000 | 14 | 9.2 |  | 
O=c1ccn([C@@H]2O[C@H](COP(=O)(O)OP(=O)(O)OP(=O)(O)O)[C@@H](O)[C@]2(F)Cl)c(=O)[nH]1 | 70.8 | > 100000 | 24.7 | 15.7 | 300 | 
